Experiment [1] has as its system Saccharomyces cerevisiae. Nature of the experiment: Inhibition of Saccharomyces cerevisiae alpha-glucosidase at 1 mM using […] preincubated for 5 mins followed by substrate addition and measured after 15 mins relative to control. To be noted: in the assay text read “p-nitrophenyl alpha-D-glucopyranoside” for “p-nitrophenyl beta-D-glucopyranoside”. In outline:
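Single-concentration screen at 1 mM against S. cerevisiae α-glucosidase. p-Nitrophenyl-α-D-glucopyranoside substrate was fixed at 1 mM, well above the Km determined in fixed-time runs, to saturate the enzyme. Inhibition is relative to the negative control, with significance by Student t-test (p < 0.05).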

Experiment [2] is described as follows: Inhibition of Saccharomyces cerevisiae alpha-glucosidase using […] preincubated for 5 mins followed by substrate addition and measured after 15 mins. To be noted: in the assay text read “p-nitrophenyl alpha-D-glucopyranoside” for “p-nitrophenyl beta-D-glucopyranoside”. In outline:
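S. cerevisiae α-glucosidase with p-nitrophenyl-α-D-glucopyranoside substrate fixed at 1 mM (above Km, saturating). Inhibitor was tested across a 10^-3–10^-9 M range. IC50 was obtained by nonlinear regression of the concentration–inhibition data.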

For experiment [3], the target named is Alpha glucosidase (Homo sapiens, UniProt O43451+P10253+P14410+Q2M2H8). In words: Inhibition of alpha-glucosidase (unknown origin) using p-nitrophenyl beta-D-glucopyranoside as substrate measured after 20 mins. In kind it is protein assay.
In experiment [4] the test system is Saccharomyces cerevisiae. Nature of the experiment: Potency index, ratio of acarbose IC50 to test compound IC50 for Saccharomyces cerevisiae alpha-glucosidase.
The subject of experiment [5] is Rattus norvegicus. In words: In vivo inhibition of intestinal maltase-glucoamylase in Wistar rat assessed as reduction in postprandial hyperglycemia at 2.2 mg/kg, po pretreated for 30 mins followed by maltose challenge and measured after 30 to 120 mins by OMTT. In kind it is functional, organism-based. In outline:
(§1)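 Male Wistar rats received the test agent per os at the dose in the line, then a 2 g/kg maltose load. Blood glucose was followed after the maltose challenge. n = 5 per group, reported as m ± SEM. Comparisons were by 1-way ANOVA against vehicle and the reference group.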

Experiment [6] deals with Rattus norvegicus. Nature of the experiment: In vivo inhibition of intestinal maltase-glucoamylase in Wistar rat assessed as reduction in postprandial hyperglycemia at 5 mg/kg, po pretreated for 30 mins followed by maltose challenge and measured after 30 to 120 mins by OMTT. In kind it is functional, organism-based. The method in brief:
as §1

Activity calls are given as the source filed them. No cut-off for these calls is given here.

The term inhibition denotes the percentage by which the read-out fell short of the control. Turning to `Clc1ccc(C2C=C(c3ccccc3)Oc3ccc4ccccc4c32)cc1` (configuration not stated), the inhibition in experiment [1] is 18.3%.
On the same count and under the same terms, the value for `COc1ccc(C2CCc3c(ccc4ccccc34)O2)cc1` (configuration not stated) was 19.7%.
For `Clc1ccc(C2=CC(c3ccc(Cl)cc3)c3c(ccc4ccccc34)O2)cc1` (configuration not stated), the inhibition in experiment [1] was determined as 14.9%.
As usually defined, the IC50 is the concentration at which inhibition is half-maximal. Read a high IC50 as weaker potency in that assay. `COc1ccc(C2C=C(c3ccccc3)Oc3ccc4ccccc4c32)cc1OC` (configuration not stated) came in with an inhibition in experiment [1] of 43.7%. Besides, the IC50 in experiment [2] is greater than 1000 µM.
In turn, `Oc1cc(O)c2c(c1)O[C@@H](c1ccc(O)c(O)c1)[C@H](O)C2` [(-)-CATECHIN] showed a concentration for half-maximal inhibition (IC50) in experiment [3] of 53.8 µM.
In turn, `CCc1ccc(C2=CCc3c(ccc4ccccc34)O2)cc1` registered an inhibition in experiment [1] of 91.7%. The half-inhibitory concentration (IC50) in experiment [2] stood at 649 µM.
For the compound `C1=C(c2ccccc2)Oc2ccc3ccccc3c2C1`, the inhibition in experiment [1] was found to be 10.8%.
For the compound `Clc1ccc(C2=CC(c3ccccc3)c3ccccc3O2)cc1` (configuration not stated), in experiment [1], the inhibition worked out at 69%. In experiment [2], this compound yielded an IC50 of 950 µM.
With `C1=C(c2ccccc2)Oc2ccccc2C1c1ccccc1` (configuration not stated), the inhibition in experiment [1] is 60.8%. This compound also registered a half-maximal inhibitory concentration (IC50) in experiment [2] of 62.3 µM. The Ratio IC50 in experiment [4] worked out at 9. Besides, in experiment [5], the inhibition entry is “Active”.
In experiment [1], `COc1ccc(C2C=C(c3ccc(O)cc3)Oc3ccc4ccccc4c32)cc1` (configuration not stated) showed an inhibition of 36.1%.
The compound `C1=C(c2ccccc2)Oc2ccc3ccccc3c2C1c1ccccc1` (configuration not stated) yielded an inhibition in experiment [1] of 39.6%.
With `Cc1ccc(C2=CC(c3ccc(Cl)cc3)c3c(ccc4ccccc34)O2)cc1` (configuration not stated), in experiment [1], the inhibition worked out at 47.6%. The same compound showed an IC50 in experiment [2] of 898 µM.
`C[C@H]1O[C@H](O[C@H]2[C@H](O)[C@@H](O)[C@@H](O[C@H]3[C@H](O)[C@@H](O)C(O)O[C@@H]3CO)O[C@@H]2CO)[C@H](O)[C@@H](O)[C@@H]1N[C@H]1C=C(CO)[C@@H](O)[C@H](O)[C@H]1O` (some centres not stated) [ACARBOSE] returned an inhibition in experiment [1] of 55.8%. For the same compound, the IC50 in experiment [2] was 544 µM. Also, in experiment [6], the inhibition result was “Active”.

(Values after ChEMBL document CHEMBL4308855, “Synthesis, in vitro and in vivo evaluation of 2-aryl-4H-chromene and 3-aryl-1H-benzo[f]chromene derivatives as novel α-glucosidase inhibitors” (Bioorg Med Chem Lett, 2019).)
